According to ChEMBL document CHEMBL5579886, “Selective Degradation of MLK3 by a Novel CEP1347-VHL-02 PROTAC Compound Limits the Oncogenic Potential of TNBC” (J Med Chem, 2024):
Activity calls are given as the source filed them. No cut-off for these calls is given here.

Tests used:
[1] = molecular target: T1, von Hippel-Lindau disease tumor suppressor/Mitogen-activated protein kinase kinase kinase 11 (Homo sapiens, UniProt Q16584+P40337); assay: PROTAC activity at VHL/DOX-inducible MLK3 (unknown origin) overexpressed in human A-375 cells assessed as protein degradation at 0.1 uM incubated for 24 hrs by immunoblot analysis; assay type: cell-based
How it was run: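 A375 cells with DOX-inducible MLK3 were seeded at 100 000/well and induced with 1 μg/mL DOX for 24 h. Eight VHL-based PROTACs were then tested at 0.1–5 μM for 24 h, with DMSO as control. MLK3 was detected by ECL immunoblot of RIPA lysates, normalised to GAPDH or β-actin.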
Target sequence in this assay (P40337 whole entry, looked up): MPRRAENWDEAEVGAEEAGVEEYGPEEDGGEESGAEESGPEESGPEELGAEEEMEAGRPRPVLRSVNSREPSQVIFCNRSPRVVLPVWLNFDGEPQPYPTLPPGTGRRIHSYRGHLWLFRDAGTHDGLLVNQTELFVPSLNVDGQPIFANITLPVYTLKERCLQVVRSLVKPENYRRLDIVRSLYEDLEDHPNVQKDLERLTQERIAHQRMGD
Target sequence in this assay (Q16584 whole entry, looked up): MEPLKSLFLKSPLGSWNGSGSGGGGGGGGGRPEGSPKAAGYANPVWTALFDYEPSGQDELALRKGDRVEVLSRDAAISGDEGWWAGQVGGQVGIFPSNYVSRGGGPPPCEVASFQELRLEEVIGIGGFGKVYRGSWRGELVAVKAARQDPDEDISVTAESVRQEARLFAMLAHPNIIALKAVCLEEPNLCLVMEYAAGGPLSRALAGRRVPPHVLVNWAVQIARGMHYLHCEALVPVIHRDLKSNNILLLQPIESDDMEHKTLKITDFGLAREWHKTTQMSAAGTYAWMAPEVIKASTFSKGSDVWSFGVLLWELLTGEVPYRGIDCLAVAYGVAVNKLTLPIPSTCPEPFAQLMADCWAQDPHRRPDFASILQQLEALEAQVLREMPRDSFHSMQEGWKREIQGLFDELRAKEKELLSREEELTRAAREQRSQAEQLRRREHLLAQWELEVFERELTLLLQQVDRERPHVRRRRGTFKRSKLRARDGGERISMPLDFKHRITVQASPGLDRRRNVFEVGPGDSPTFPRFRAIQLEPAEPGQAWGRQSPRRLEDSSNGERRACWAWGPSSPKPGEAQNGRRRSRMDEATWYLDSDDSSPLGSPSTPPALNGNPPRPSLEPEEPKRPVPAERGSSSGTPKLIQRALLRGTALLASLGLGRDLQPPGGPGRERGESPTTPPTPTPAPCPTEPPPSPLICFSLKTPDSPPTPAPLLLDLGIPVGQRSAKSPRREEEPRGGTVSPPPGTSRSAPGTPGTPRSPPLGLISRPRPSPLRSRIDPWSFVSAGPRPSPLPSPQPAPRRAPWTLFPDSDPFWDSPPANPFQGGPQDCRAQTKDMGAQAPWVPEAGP

[2] = molecular target: T1, von Hippel-Lindau disease tumor suppressor/Mitogen-activated protein kinase kinase kinase 11; assay: PROTAC activity at VHL/DOX-inducible MLK3 (unknown origin) overexpressed in human HCC1806 cells assessed as protein degradation at 0.5 uM measured after 2 hrs by immunoblot analysis relative to control; assay type: cell-based
How it was run: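 HCC1806 cells with DOX-inducible MLK3 were induced with 1 μg/mL DOX for 24 h, then treated at 0.5 μM for times from 2 to 24 h, with DMSO as control. MLK3 was measured by immunoblot of RIPA lysates with ECL detection.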
Target sequence in this assay (P40337 whole entry, looked up): as the sequence (P40337 whole entry, looked up) above
Target sequence in this assay (Q16584 whole entry, looked up): as the sequence (Q16584 whole entry, looked up) above

[3] = molecular target: T1, von Hippel-Lindau disease tumor suppressor/Mitogen-activated protein kinase kinase kinase 11; assay: PROTAC activity at VHL/MLK3 in human MCF7 cells assessed as protein degradation measured after 4 to 48 hrs by Western blot analysis; assay type: cell-based; conditions: dose 1.0 µM, time 4-48 hrs
How it was run: (§1)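 MCF-7 and MDA-MB-468 cells were seeded at 100 000/well and treated with 1 μM PROTAC for 4–48 h, with DMSO as control. MLK3 was quantified by immunoblot as percent remaining, and t1/2 of degradation was derived from the time course.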
Target sequence in this assay (P40337 whole entry, looked up): as the sequence (P40337 whole entry, looked up) above
Target sequence in this assay (Q16584 whole entry, looked up): as the sequence (Q16584 whole entry, looked up) above

[4] = molecular target: T1, von Hippel-Lindau disease tumor suppressor/Mitogen-activated protein kinase kinase kinase 11; assay: PROTAC activity at VHL/MLK3 in human MDA-MB-468 cells assessed as protein degradation measured after 4 to 48 hrs by Western blot analysis; assay type: cell-based; conditions: dose 1.0 µM, time 4-48 hrs; how it was run: as §1
Target sequence in this assay (P40337 whole entry, looked up): as the sequence (P40337 whole entry, looked up) above
Target sequence in this assay (Q16584 whole entry, looked up): as the sequence (Q16584 whole entry, looked up) above

[5] = molecular target: T1, von Hippel-Lindau disease tumor suppressor/Mitogen-activated protein kinase kinase kinase 11; assay: PROTAC activity at VHL/MLK3 in human MCF7 cells assessed as protein degradation at 1 uM by Western blot analysis; assay type: cell-based; conditions: time 4-48 hrs, TDE = time-dependent effect
Target sequence in this assay (P40337 whole entry, looked up): as the sequence (P40337 whole entry, looked up) above
Target sequence in this assay (Q16584 whole entry, looked up): as the sequence (Q16584 whole entry, looked up) above

[6] = molecular target: T1, von Hippel-Lindau disease tumor suppressor/Mitogen-activated protein kinase kinase kinase 11; assay: PROTAC activity at VHL/MLK3 in human MDA-MB-468 cells assessed as half life of protein degradation at 1 uM by Western blot analysis; assay type: cell-based
How it was run: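 Endogenous MLK3: cells seeded at 100 000/well, treated next day with 1 μM PROTAC for 4–48 h, DMSO control; immunoblot with GAPDH or β-actin loading control. Remaining MLK3 quantified over time and t1/2 derived.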
Target sequence in this assay (P40337 whole entry, looked up): as the sequence (P40337 whole entry, looked up) above
Target sequence in this assay (Q16584 whole entry, looked up): as the sequence (Q16584 whole entry, looked up) above

[7] = molecular target: T1, von Hippel-Lindau disease tumor suppressor/Mitogen-activated protein kinase kinase kinase 11; assay: PROTAC activity at VHL/MLK3 in human MCF7 cells assessed as protein degradation measured after 24 hrs by Western blot analysis; assay type: cell-based
How it was run: (§2)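 Endogenous MLK3: cells seeded at 100 000/well, treated next day for 24 h with PROTAC at 0.1–5 μM, DMSO control; immunoblot with GAPDH or β-actin loading control. Remaining MLK3 percentage plotted against concentration to derive DC50 and Dmax.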
Target sequence in this assay (Q16584 whole entry): as the sequence (Q16584 whole entry, looked up) above
Target sequence in this assay (P40337 whole entry): as the sequence (P40337 whole entry, looked up) above

[8] = molecular target: T1, von Hippel-Lindau disease tumor suppressor/Mitogen-activated protein kinase kinase kinase 11; assay: PROTAC activity at VHL/MLK3 in human MDA-MB-468 cells assessed as protein degradation measured after 24 hrs by Western blot analysis; assay type: cell-based; how it was run: as §2
Target sequence in this assay (Q16584 whole entry): as the sequence (Q16584 whole entry, looked up) above
Target sequence in this assay (P40337 whole entry): as the sequence (P40337 whole entry, looked up) above

[9] = molecular target: T1, von Hippel-Lindau disease tumor suppressor/Mitogen-activated protein kinase kinase kinase 11; assay: PROTAC activity at VHL/MLK3 in human MCF7 cells assessed as protein degradation at 0.1 to 5 uM measured after 24 hrs by Western blot analysis relative to control; assay type: cell-based; conditions: dose 0.1-5 µM; how it was run: as §2
MDA-MB-468 [10] = assay: Effect on MLK3 mRNA level in human MDA-MB-468 cells at 1 uM measured after 24 hrs by RT-qPCR analysis; assay type: functional, cell-based
How it was run: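 Total RNA extracted from MCF-7 and MDA-MB-468 cells 24 h after PROTAC treatment, purity and concentration checked spectrophotometrically, reverse transcribed to cDNA and MLK3 transcript quantified by RT-qPCR.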

[11] = molecular target: T1, von Hippel-Lindau disease tumor suppressor/Mitogen-activated protein kinase kinase kinase 11; assay: PROTAC activity at VHL/MLK3 in human MCF7 cells assessed as protein degradation at 1 uM measured after 24 hrs by immunoblot analysis; assay type: cell-based
How it was run: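 MCF-7 and MDA-MB-468 cells were treated for 24 h across 0.1–5 μM, with DMSO as control. MLK3 was immunoblotted and quantified as percent remaining versus concentration, from which DC50 and Dmax were derived.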

[12] = molecular target: T2, von Hippel-Lindau disease tumor suppressor/Mitogen-activated protein kinase kinase kinase 10 (Homo sapiens) (UniProt Q02779+P40337); assay: PROTAC activity at VHL/MLK2 in human MCF7 cells assessed as protein degradation at 1 uM incubated for 24 hrs by immunoblot analysis; assay type: cell-based
How it was run: (§3)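 Endogenous MLK1, MLK2 or MLK4 levels in MCF-7 and MDA-MB-468 cells. Cells were grown in high-glucose DMEM with 10% FBS, seeded at 100 000 cells/well and treated the next day for 24 h, with DMSO as control. Lysis was in RIPA with protease inhibitor, followed by 10% SDS-PAGE, nitrocellulose transfer and ECL immunoblot with GAPDH or β-actin as loading control.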

[13] = molecular target: T3, von Hippel-Lindau disease tumor suppressor/Mitogen-activated protein kinase kinase kinase 21 (Homo sapiens) (UniProt P40337+Q5TCX8); assay: PROTAC activity at VHL/MLK4 in human MDA-MB-468 cells assessed as protein degradation at 1 uM incubated for 24 hrs by immunoblot analysis; assay type: cell-based; how it was run: as §3
[14] = molecular target: T2, von Hippel-Lindau disease tumor suppressor/Mitogen-activated protein kinase kinase kinase 10 (Homo sapiens); assay: PROTAC activity at IAP/MLK2 in human MCF7 cells assessed as protein degradation at 1 uM incubated for 24 hrs by immunoblot analysis; assay type: cell-based; how it was run: as §3
[15] = molecular target: von Hippel-Lindau disease tumor suppressor/Mitogen-activated protein kinase kinase kinase 9 (Homo sapiens) (UniProt P80192+P40337); assay: PROTAC activity at IAP/MLK1 in human MDA-MB-468 cells assessed as protein degradation at 1 uM incubated for 24 hrs by immunoblot analysis; assay type: cell-based; how it was run: as §3
[16] = molecular target: T3, von Hippel-Lindau disease tumor suppressor/Mitogen-activated protein kinase kinase kinase 21 (Homo sapiens); assay: PROTAC activity at IAP/MLK4 in human MDA-MB-468 cells assessed as protein degradation at 1 uM incubated for 24 hrs by immunoblot analysis; assay type: cell-based; how it was run: as §3
[17] = molecular target: T1, von Hippel-Lindau disease tumor suppressor/Mitogen-activated protein kinase kinase kinase 11; assay: PROTAC activity at VHL/MLK3 in human MCF7 cells assessed as decrease in JNK pathway at 1 uM measured after 24 hrs by immunoblot analysis; assay type: cell-based
MCF7 [18] = assay: Inhibition of colony formation in human MCF7 cells at 1 uM incubated for 15 days by crystal violet staining based analysis; assay type: functional, cell-based; conditions: time 15.0 day
How it was run: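 5000 cells per 6 cm plate in triplicate with 1 μM PROTAC or DMSO, medium changed every 5 days; colonies stained with crystal violet after 14–15 days. Three independent experiments, mean ± SD, unpaired t-test against control.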

MDA-MB-468 [19] = assay: Inhibition of colony formation in human MDA-MB-468 cells harboring siMLK3 by crystal violet staining based analysis; assay type: functional, cell-based
How it was run: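 MCF-7 or MDA-MB-468 seeded at 10 000 cells/well, transfected next day with MAP3K11 SMARTpool siRNA or nontargeting control siRNA; crystal violet staining 7 days after transfection. Knockdown confirmed by immunoblot.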

MDA-MB-468 [20] = assay: Growth inhibition of human MDA-MB-468 cell spheroids in low-attachment surface at 1 uM incubated for 10 days; assay type: functional, cell-based; conditions: time 10.0 day
How it was run: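 Cells grown 10 days in low-attachment surface plates in medium containing 1 μM PROTAC or DMSO; spheroid growth assessed.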

MCF7 [21] = assay: Growth inhibition of human MCF7 cell spheroids in hydrogel at 1 uM incubated for 10 days; assay type: functional, cell-based; conditions: time 10.0 day
How it was run: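 4000 cells plated on top of hydrogels and grown 10 days with 1 μM PROTAC or DMSO; spheroid formation and size scored.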

T2 sequence (P40337 whole entry, looked up): as above
T2 sequence (Q02779 whole entry, looked up): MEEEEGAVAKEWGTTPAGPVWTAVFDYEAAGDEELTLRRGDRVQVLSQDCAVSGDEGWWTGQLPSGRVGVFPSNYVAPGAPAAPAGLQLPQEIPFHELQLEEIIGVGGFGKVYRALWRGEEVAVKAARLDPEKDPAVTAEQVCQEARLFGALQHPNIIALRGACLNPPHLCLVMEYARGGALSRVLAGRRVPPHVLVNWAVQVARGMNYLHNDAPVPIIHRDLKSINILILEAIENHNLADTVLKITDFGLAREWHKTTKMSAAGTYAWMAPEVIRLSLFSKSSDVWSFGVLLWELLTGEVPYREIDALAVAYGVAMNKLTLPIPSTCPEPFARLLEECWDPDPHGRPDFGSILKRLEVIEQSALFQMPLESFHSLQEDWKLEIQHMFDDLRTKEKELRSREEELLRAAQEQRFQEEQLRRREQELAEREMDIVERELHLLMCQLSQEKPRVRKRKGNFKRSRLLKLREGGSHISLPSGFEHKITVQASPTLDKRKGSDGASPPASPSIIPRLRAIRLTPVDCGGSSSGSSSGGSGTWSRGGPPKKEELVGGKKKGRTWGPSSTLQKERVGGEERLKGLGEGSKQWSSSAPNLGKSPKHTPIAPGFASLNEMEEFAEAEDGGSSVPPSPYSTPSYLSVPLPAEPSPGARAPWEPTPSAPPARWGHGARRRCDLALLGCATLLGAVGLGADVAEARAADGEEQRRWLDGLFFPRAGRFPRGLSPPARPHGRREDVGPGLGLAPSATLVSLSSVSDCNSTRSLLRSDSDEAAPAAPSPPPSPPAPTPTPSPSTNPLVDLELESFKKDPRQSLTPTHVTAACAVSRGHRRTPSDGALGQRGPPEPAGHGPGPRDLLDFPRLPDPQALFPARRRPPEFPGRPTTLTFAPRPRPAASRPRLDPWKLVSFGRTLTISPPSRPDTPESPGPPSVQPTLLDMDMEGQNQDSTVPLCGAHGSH
T3 sequence (P40337 whole entry, looked up): as the sequence (P40337 whole entry, looked up) above
T3 sequence (Q5TCX8 whole entry, looked up): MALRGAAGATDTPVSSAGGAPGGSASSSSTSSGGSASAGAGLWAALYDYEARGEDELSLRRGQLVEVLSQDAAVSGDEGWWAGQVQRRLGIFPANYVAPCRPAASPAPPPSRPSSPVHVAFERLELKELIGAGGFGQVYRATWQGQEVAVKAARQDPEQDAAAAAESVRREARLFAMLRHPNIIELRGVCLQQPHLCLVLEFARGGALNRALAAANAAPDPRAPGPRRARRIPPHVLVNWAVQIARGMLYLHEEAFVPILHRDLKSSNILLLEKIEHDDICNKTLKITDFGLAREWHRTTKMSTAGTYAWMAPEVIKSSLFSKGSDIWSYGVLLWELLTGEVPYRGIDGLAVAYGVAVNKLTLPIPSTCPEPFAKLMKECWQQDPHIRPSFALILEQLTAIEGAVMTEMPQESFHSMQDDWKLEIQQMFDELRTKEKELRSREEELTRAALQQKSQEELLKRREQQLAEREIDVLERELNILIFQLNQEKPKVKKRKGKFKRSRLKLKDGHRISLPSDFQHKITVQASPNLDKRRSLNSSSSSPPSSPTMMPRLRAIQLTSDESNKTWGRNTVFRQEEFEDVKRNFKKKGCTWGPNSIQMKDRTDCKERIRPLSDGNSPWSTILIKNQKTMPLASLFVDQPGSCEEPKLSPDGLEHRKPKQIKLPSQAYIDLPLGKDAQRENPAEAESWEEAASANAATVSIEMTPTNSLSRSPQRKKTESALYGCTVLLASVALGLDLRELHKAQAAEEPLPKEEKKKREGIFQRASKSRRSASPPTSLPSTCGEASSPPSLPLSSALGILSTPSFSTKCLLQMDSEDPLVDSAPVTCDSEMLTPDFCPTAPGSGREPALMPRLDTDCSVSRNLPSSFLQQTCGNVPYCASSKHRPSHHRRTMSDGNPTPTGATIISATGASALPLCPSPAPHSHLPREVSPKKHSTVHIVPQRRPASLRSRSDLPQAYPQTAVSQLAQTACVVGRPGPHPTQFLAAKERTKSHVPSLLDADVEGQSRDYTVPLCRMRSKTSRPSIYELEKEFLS

`CCSCc1ccc2c(c1)c1c3c(c4c5cc(CSCC)ccc5n5c4c1n2[C@H]1C[C@](O)(C(=O)NCCOCCOCCOCC(=O)N[C@H](C(=O)N2C[C@H](O)C[C@H]2C(=O)N[C@@H](C)c2ccc(-c4scnc4C)cc2)C(C)(C)C)[C@]5(C)O1)CNC3=O` was tested, and the Activity [1] was “Active”, the Activity [2] was 100% and the Activity [3] was “Dose-Dependent Effect”. The Activity [4] was “Dose-Dependent Effect”, the Activity [5] was “Tde” and the T1/2 [6] was 4 h. It also gave a DC50 [7] of 0.05 µM, a DC50 [8] of 0.3 µM and an Emax [9] of 77%. The Activity (MDA-MB-468 [10]) was “inactive”, the Activity [11] was “Active” and the Activity [12] was “inactive”. The Activity [13] was “inactive”, the Activity [14] was “inactive” and the Activity [15] was “inactive”. The Activity [16] was “inactive”, the Activity [17] was “Active” and the inhibition (MCF7 [18]) was “inactive”. The inhibition (MDA-MB-468 [19]) was “Active”, the “growth inhibition (GI)” value (MDA-MB-468 [20]) was “Active” and the “growth inhibition (GI)” value (MCF7 [21]) was “inactive”.
